Source: PubChem BioAssay (several laboratories)
This is one part of a sample in which hits are shown more often than they occur.
PolyA inhibitor: yeast polyadenylation inhibition; S. cerevisiae SKY197-pL101 polyadenylation reporter, beta-gal luminescence; efflux-impaired pdr1/pdr3 knockout yeast; score 100 = 6 SD above DMSO; activity score, % at 12 µM; actives 0.02% (n = 300,000); AID 1875;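 active means lowest replicate activity score at least 50, where 100 means six control SD above control mean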;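 further: yeast exposed to compound for 9 h at 30 °C; higher score means more reporter readthrough which indicates perturbed polyadenylation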
T cruzi repl: blocks replication of Trypanosoma cruzi; AID 1885; T. cruzi beta-gal in NIH3T3, luminescence, 90 h; actives 1.4% (n = 300,000); inhibition, % (concentration not given with the values);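 active means mean inhibition across valid replicates above about 55%, limit read from the data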;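 further: signal also drops with host cell toxicity which is not excluded here; 0% = plate median of DMSO wells and 100% = zero luminescence signal; higher percent means less beta-gal luminescence so fewer parasites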
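assay system = mouse NIH/3T3 fibroblasts infected with β-gal-expressing T. cruzi Tulahuen C4 | input = 5,000 NIH/3T3 host cells per well | buffer or medium = DMEM plus 2% FBS | timing = 3 h host attachment, then at least 90 h co-culture | measured by = GalScreen luminescence, 60 min | evaluation = luminescence reflecting intracellular parasite burden, expressed as percent inhibition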
Lmaj promast: reduces viability of Leishmania major promastigotes; resazurin fluorescence viability; inhibition, % at 10 µM; actives 9% (n = 200,000); in the data active means inhibition above about 50%;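 further: promastigotes grown with compound for 44 hours at 28 °C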
Calb FLC: C. albicans growth modulation with fluconazole; C. albicans CaCi-2 (fluconazole-resistant clinical isolate) + fluconazole, Alamar Blue growth, 48 h; growth inhibition, % (concentration not given with the values); actives 0.57% (n = 300,000);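 active means growth inhibition above about 58% in most replicates, limit read from the data, passing the limit was not always enough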;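 further: all wells also contain fluconazole at 8 µg/ml as a sub-toxic cotreatment; 0% = median of DMSO wells and 100% = median of geldanamycin control wells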
NALP1 yeast inh: blocks the NALP1 inflammasome reconstituted in yeast. S. cerevisiae NALP1/ASC/caspase-1 growth, X-gal OD620, 72 h. inhibition, % at 10 µM. actives 0.61% (n = 280,000); in the data active means inhibition mostly above about 24%, no sharp cut-off; inactive means mostly below about 32%
NLRP3 yeast inh: inhibitors of NALP3 inflammasome in yeast; Yeast reconstituted NLRP3/ASC/caspase-1, beta-gal luminescence, 24 h; inhibition, % at 10 µM; actives 0.39% (n = 330,000);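 active means inhibition of 50% or more; inactive means inhibition below 50%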;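 further: plate controls were induced DMSO wells for no effect and uninduced yeast grown without galactose for full effect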
* = called active by the depositor; ? = inconclusive; / = no result shown.

SMILES	PolyA inhibitor	T cruzi repl	Lmaj promast	Calb FLC	NALP1 yeast inh	NLRP3 yeast inh
Cc1nc(Cl)c(C(=O)Nc2cccc(F)c2)c(C)c1Cl	11	3	23	-4	-8	0
COc1ccc(/C=C/C(=O)c2ccc([N+](=O)[O-])o2)cc1	7	-2	/	-1	/	5
COc1cccc(/C=C/C(=O)OCC(=O)Nc2cccc(S(=O)(=O)N(C)C)c2)c1	-16	-2	3	-1	-4	11
CCOc1ccc(C(O)C(CN2CCOCC2)c2ccccc2)cc1 (configuration not stated)	8	1	84*	10	9	11
O=C(CSc1ncn[nH]1)Nc1ccc(OCc2ccccc2)cc1	-2	31	18	-1	-10	14
C#CCOC(=O)c1ccc(-n2cncn2)nc1	-1	3	-5	-3	42*	10
Cc1ccc(S(=O)(=O)N2CCN(C3CC(=O)N(Cc4ccccc4)C3=O)CC2)cc1C (configuration not stated)	2	8	93*	11	2	4
CSc1nc2c(c(=O)n1-c1ccc(C)cc1)SCC2	23	-6	7	-4	28*	23
C/C(CC(=O)Nc1cc(Cl)ccc1C)=N\NC(=O)C(=O)N1CCCC1	1	-2	/	-1	-25	7
COc1ccc(C(=O)Nc2cccnc2)cc1OC	6	4	0	-6	-45	10
COC(=O)c1c(NC(=O)CN2C(=O)NC3(CCC(C(C)(C)C)CC3)C2=O)sc2c1CCCCC2 (configuration not stated)	-2	58*	0	-32	34	20
COc1ccccc1/C=C/c1ccc2cccc(O)c2n1	-5	56*	/	-8	2	10
CCNC(=O)/C(C#N)=C/c1c(N2CCOCC2)nc2ccccn2c1=O	-8	4	-5	7	24	1
Cc1ccc(CNC(=O)Cn2cnc3cc([N+](=O)[O-])ccc3c2=O)cc1	18	50	10	27	10	2
Cc1ccc(/C=N/N=C2/NC(=O)C(CC(=O)N3CCOCC3)S2)cc1 (configuration not stated)	2	-11	-12	13	26	3
O=C(/C=C/c1ccc(Cl)cc1Cl)NCCN1CCOCC1	-13	-7	71*	-4	28	7
CCC(CO)NCc1ccc(Br)cc1 (configuration not stated)	?	-17	0	-14	4	-1
COc1ccc(/C=N/Nc2nc(-c3cccc(S(=O)(=O)N4CCCC4)c3)cs2)c(OC)c1	-18	43	69*	-1	27	18
COc1ccc(N2CCN(C(=O)CCc3ccc(S(=O)(=O)NC(C)(C)C)cc3)CC2)cc1	-12	17	/	-11	-4	12
CCN(CC)CCCNC(=O)c1cc2c(Cl)nc3ccccc3c2s1	10	50	98*	-16	19	30
O=c1c2ccccc2c(C=NCCCN2CCOCC2)c(O)n1Cc1ccc2c(c1)OCO2	-2	32	86*	34	-28	15
OCC1(CCc2ccccc2)CCN(Cc2ccc(OC(F)F)cc2)CC1	-4	-9	82*	-35	14	/
Oc1ccc(Cl)cc1C1=NNC(c2cc(Br)cc3c2OCOC3)C1 (configuration not stated)	-7	10	48	70*	14	1
CCOc1ccc2oc(C(=O)N(C)CC(=O)Nc3ccc(OCC)c(OCC)c3)c(C)c2c1	3	6	/	1	/	4
N#C/C(=C\c1cccs1)c1nc2ccccc2[nH]1	1	0	60*	-6	35	/
SMILES	PolyA inhibitor	T cruzi repl	Lmaj promast	Calb FLC	NALP1 yeast inh	NLRP3 yeast inh
CC(C)NCCOc1cccc(Br)c1	13	0	-2	/	-1	-2
COc1cc(OC)cc(C(=O)N2CCCC(Nc3ccc(F)cc3)C2)c1 (configuration not stated)	5	-17	/	16	0	22
COc1cc(OC)cc(C(=O)N2CCC(C(=O)NCCc3ccccc3)CC2)c1	?	8	/	11	19	5
C/C(=N\Nc1nc(C(C)(C)C)cs1)c1ccc(O)cc1	33	22	/	3	14	13
O=C(COC(=O)CCCN=C1NS(=O)(=O)c2ccccc21)NNC(=O)c1ccccc1	0	-6	/	-11	/	10
COc1cccc(NC(=O)c2cc(-c3ccncc3)nc3c(C)cc(C)cc23)c1	-1	29	55*	-2	-6	7
